Results published in ChEMBL document CHEMBL1136463, “The relationship between physicochemical properties, in vitro activity and pharmacokinetic profiles of analogues of diamine-containing efflux pump inhibitors” (Bioorg Med Chem Lett, 2003).

Tested on: not listed separately
Assay: Ionization constant (pKa2) of compound was determined
Format: physicochemical
Details: read-out: pKa2

Row | SMILES | pKa
1 | NC[C@@H]1CN[C@@H](C(=O)N[C@H](CCc2ccccc2)C(=O)Nc2cnc3ccccc3c2)C1 | 6.8
2 | NCC(=O)N1C[C@@H](N)C[C@@H]1C(=O)N[C@H](CCc1ccccc1)C(=O)Nc1ccc2ncccc2c1 | 7.2
3 | NCC(=O)N1CCNC(C(=O)N[C@H](CCc2ccccc2)C(=O)Nc2cnc3ccccc3c2)C1 (stereo partly drawn) | 5.4
4 | NCC(=O)N1C[C@@H](N)C[C@@H]1C(=O)N[C@H](CCc1ccccc1)C(=O)Nc1cnc2ccccc2c1 | 7.1
5 | NCC(=O)N1C[C@@H](CN)C[C@@H]1C(=O)N[C@H](CCc1ccccc1)C(=O)Nc1ccc2ncccc2c1 | 7.7

Other lines, results leading:

Row | pKa | SMILES
6 | 5.2 | N[C@@H]1CN[C@@H](C(=O)N[C@H](CCc2ccccc2)C(=O)Nc2cnc3ccccc3c2)C1
7 | 6.3 | N[C@@H]1CN[C@@H](CC(=O)N[C@H](CCc2ccccc2)C(=O)Nc2cnc3ccccc3c2)C1
8 | 6.3 | NCC(=O)N1CCNCC1C(=O)N[C@H](CCc1ccccc1)C(=O)Nc1cnc2ccccc2c1 (stereo partly drawn)
9 | 6.9 | NC[C@@H]1CN[C@@H](C(=O)N[C@H](CCc2ccccc2)C(=O)Nc2ccc3ncccc3c2)C1

Tested on: Rattus norvegicus
Assay: Area under curve (AUC) at a dose 1 mg/kg was determined in rat liver
Format: ADME, organism-based
Design: dose 1 mg/kg
Details: in vivo
Summary of the method: (§1)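 Male Sprague–Dawley rats with femoral and jugular venous catheters (5 rats), dosed alone or in cassettes of up to five compounds by 2 h constant-rate femoral vein infusion at 1 to 10 mg/kg. One rat killed at 0.25, 2, 8, 16 and 24 h after infusion start. Liver, kidney and lung homogenates assayed by HPLC/MS/MS. Tissue AUC0–24 h normalized to 1 mg/kg.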

Row | SMILES | AUC
10 | C[C@@H](N)C(=O)N[C@H](CCc1ccccc1)C(=O)Nc1cnc2ccccc2c1 | 5.5 mg·h/kg
11 | NCC(=O)N1C[C@@H](N)C[C@@H]1C(=O)N[C@H](CCc1ccccc1)C(=O)Nc1ccc2ncccc2c1 | 12 mg·h/kg
12 | NCC(=O)N1C[C@@H](N)C[C@@H]1C(=O)N[C@H](CCc1ccccc1)C(=O)Nc1cnc2ccccc2c1 | 20 mg·h/kg
13 | NCC(=O)N1C[C@@H](CN)C[C@@H]1C(=O)N[C@H](CCc1ccccc1)C(=O)Nc1ccc2ncccc2c1 | 26 mg·h/kg

More lines, now with the values ahead:

Row | AUC | SMILES
14 | 13 mg·h/kg | N[C@@H]1CN[C@@H](C(=O)N[C@H](CCc2ccccc2)C(=O)Nc2cnc3ccccc3c2)C1
15 | 176 mg·h/kg | Cc1cc2nc([C@@H](CCc3ccccc3)NC(=O)[C@H]3C[C@H](N)CN3C(=O)CN)[nH]c2cc1C
16 | 22 mg·h/kg | NC[C@@H]1CN[C@@H](C(=O)N[C@H](CCc2ccccc2)C(=O)Nc2ccc3ncccc3c2)C1

Tested on: not listed separately
Assay: Partition coefficient (logP)
Format: physicochemical
Details: octanol/water

Row | SMILES | logP
17 | NCC(=O)N1C[C@@H](N)C[C@@H]1C(=O)N[C@H](CCc1ccccc1)C(=O)Nc1ccc2ncccc2c1 | 1.4
18 | NCC(=O)N1C[C@@H](N)C[C@@H]1C(=O)N[C@H](CCc1ccccc1)C(=O)Nc1cnc2ccccc2c1 | 1.8
19 | NCC(=O)N1C[C@@H](CN)C[C@@H]1C(=O)N[C@H](CCc1ccccc1)C(=O)Nc1ccc2ncccc2c1 | 1.2

Further lines, results first:

Row | logP | SMILES
20 | 2.3 | N[C@@H]1CN[C@@H](C(=O)N[C@H](CCc2ccccc2)C(=O)Nc2cnc3ccccc3c2)C1
21 | 2.8 | Cc1cc2nc([C@@H](CCc3ccccc3)NC(=O)[C@H]3C[C@H](N)CN3C(=O)CN)[nH]c2cc1C
22 | 2.3 | NC[C@@H]1CN[C@@H](C(=O)N[C@H](CCc2ccccc2)C(=O)Nc2ccc3ncccc3c2)C1

Tested on: Rattus norvegicus
Assay: Area under curve (AUC) at a dose 1 mg/kg was determined in rat lung
Format: ADME, organism-based
Design: dose 1 mg/kg
Details: in vivo
Summary of the method: as §1

Row | SMILES | AUC
23 | NCC(=O)N1C[C@@H](N)C[C@@H]1C(=O)N[C@H](CCc1ccccc1)C(=O)Nc1ccc2ncccc2c1 | 4 mg·h/kg
24 | NCC(=O)N1C[C@@H](N)C[C@@H]1C(=O)N[C@H](CCc1ccccc1)C(=O)Nc1cnc2ccccc2c1 | 3 mg·h/kg
25 | NCC(=O)N1C[C@@H](CN)C[C@@H]1C(=O)N[C@H](CCc1ccccc1)C(=O)Nc1ccc2ncccc2c1 | 4 mg·h/kg

Continued, values first:

Row | AUC | SMILES
26 | 14 mg·h/kg | N[C@@H]1CN[C@@H](C(=O)N[C@H](CCc2ccccc2)C(=O)Nc2cnc3ccccc3c2)C1
27 | 5 mg·h/kg | Cc1cc2nc([C@@H](CCc3ccccc3)NC(=O)[C@H]3C[C@H](N)CN3C(=O)CN)[nH]c2cc1C
28 | 15 mg·h/kg | NC[C@@H]1CN[C@@H](C(=O)N[C@H](CCc2ccccc2)C(=O)Nc2ccc3ncccc3c2)C1

Tested on: Rattus norvegicus
Assay: Area under curve (AUC) at a dose 1 mg/kg was determined in rat kidney
Format: ADME, organism-based
Design: dose 1 mg/kg
Details: in vivo
Summary of the method: as §1

Row | SMILES | AUC
29 | C[C@@H](N)C(=O)N[C@H](CCc1ccccc1)C(=O)Nc1cnc2ccccc2c1 | 8.5 mg·h/kg
30 | NCC(=O)N1C[C@@H](N)C[C@@H]1C(=O)N[C@H](CCc1ccccc1)C(=O)Nc1ccc2ncccc2c1 | 96 mg·h/kg
31 | NCC(=O)N1C[C@@H](N)C[C@@H]1C(=O)N[C@H](CCc1ccccc1)C(=O)Nc1cnc2ccccc2c1 | 79 mg·h/kg
32 | NCC(=O)N1C[C@@H](CN)C[C@@H]1C(=O)N[C@H](CCc1ccccc1)C(=O)Nc1ccc2ncccc2c1 | 100 mg·h/kg

The next lines start with the values.

Row | AUC | SMILES
33 | 25 mg·h/kg | N[C@@H]1CN[C@@H](C(=O)N[C@H](CCc2ccccc2)C(=O)Nc2cnc3ccccc3c2)C1
34 | 133 mg·h/kg | Cc1cc2nc([C@@H](CCc3ccccc3)NC(=O)[C@H]3C[C@H](N)CN3C(=O)CN)[nH]c2cc1C
35 | 56 mg·h/kg | NC[C@@H]1CN[C@@H](C(=O)N[C@H](CCc2ccccc2)C(=O)Nc2ccc3ncccc3c2)C1

Tested on: not listed separately
Assay: Ionization constant (pKa1) of compound was determined
Format: physicochemical
Details: read-out: pKa1

Row | SMILES | pKa
36 | NC[C@@H]1CN[C@@H](C(=O)N[C@H](CCc2ccccc2)C(=O)Nc2cnc3ccccc3c2)C1 | 9.6
37 | NCC(=O)N1C[C@@H](N)C[C@@H]1C(=O)N[C@H](CCc1ccccc1)C(=O)Nc1ccc2ncccc2c1 | 8.2
38 | NCC(=O)N1CCNC(C(=O)N[C@H](CCc2ccccc2)C(=O)Nc2cnc3ccccc3c2)C1 (stereo partly drawn) | 8.5
39 | NCC(=O)N1C[C@@H](N)C[C@@H]1C(=O)N[C@H](CCc1ccccc1)C(=O)Nc1cnc2ccccc2c1 | 8.1
40 | NCC(=O)N1C[C@@H](CN)C[C@@H]1C(=O)N[C@H](CCc1ccccc1)C(=O)Nc1ccc2ncccc2c1 | 9

More lines, now with the values ahead:

Row | pKa | SMILES
41 | 8.8 | N[C@@H]1CN[C@@H](C(=O)N[C@H](CCc2ccccc2)C(=O)Nc2cnc3ccccc3c2)C1
42 | 9.3 | N[C@@H]1CN[C@@H](CC(=O)N[C@H](CCc2ccccc2)C(=O)Nc2cnc3ccccc3c2)C1
43 | 8.2 | NCC(=O)N1CCNCC1C(=O)N[C@H](CCc1ccccc1)C(=O)Nc1cnc2ccccc2c1 (stereo partly drawn)
44 | 9.6 | NC[C@@H]1CN[C@@H](C(=O)N[C@H](CCc2ccccc2)C(=O)Nc2ccc3ncccc3c2)C1

Tested on: Pseudomonas aeruginosa
Assay: Minimum potentiation concentration required to reduce (potentiate) the activity of antibacterial drug-levofloxacin for Pseudomonas aeruginosa by n-fold in the absence of horse serum
Format: functional
Details: not given

Row | SMILES | MPC
45 | N[C@@H]1CN[C@@H](C(=O)N[C@H](CCc2ccccc2)C(=O)Nc2cnc3ccccc3c2)C1 | >40 µg/mL
46 | Cc1cc2nc([C@@H](CCc3ccccc3)NC(=O)[C@H]3C[C@H](N)CN3C(=O)CN)[nH]c2cc1C | 5 µg/mL
47 | N[C@@H]1CN[C@@H](CC(=O)N[C@H](CCc2ccccc2)C(=O)Nc2cnc3ccccc3c2)C1 | 5 µg/mL
48 | NCC(=O)N1CCNCC1C(=O)N[C@H](CCc1ccccc1)C(=O)Nc1cnc2ccccc2c1 (stereo partly drawn) | 20 µg/mL
49 | NC[C@@H]1CN[C@@H](C(=O)N[C@H](CCc2ccccc2)C(=O)Nc2cnc3ccccc3c2)C1 | 5 µg/mL
50 | NCC(=O)N1C[C@@H](N)C[C@@H]1C(=O)N[C@H](CCc1ccccc1)C(=O)Nc1ccc2ncccc2c1 | 20 µg/mL
51 | NCC(=O)N1CCNC(C(=O)N[C@H](CCc2ccccc2)C(=O)Nc2cnc3ccccc3c2)C1 (stereo partly drawn) | >40 µg/mL
52 | NCC(=O)N1C[C@@H](N)C[C@@H]1C(=O)N[C@H](CCc1ccccc1)C(=O)Nc1cnc2ccccc2c1 | 10 µg/mL
53 | NC[C@@H]1CN[C@@H](C(=O)N[C@H](CCc2ccccc2)C(=O)Nc2ccc3ncccc3c2)C1 | 10 µg/mL
54 | NCC(=O)N1C[C@@H](CN)C[C@@H]1C(=O)N[C@H](CCc1ccccc1)C(=O)Nc1ccc2ncccc2c1 | 10 µg/mL

Tested on: not listed separately
Assay: Clearance (Cl) of compound after 2 h iv infusion of 8.4 mg/kg in three rat
Format: ADME, organism-based
Design: dose 8.4 mg/kg, route intravenous
Details: in vivo

Row | clearance | SMILES
55 | 26.7 mL/min/kg | NC[C@@H]1CN[C@@H](C(=O)N[C@H](CCc2ccccc2)C(=O)Nc2ccc3ncccc3c2)C1

Tested on: not listed separately
Assay: T1/2 (half life) of compound after 2 hr iv infusion of 8.4 mg/kg in three rat
Format: ADME, organism-based
Design: dose 8.4 mg/kg, route intravenous
Details: in vivo

Row | half-life | SMILES
56 | 43.8 min | NC[C@@H]1CN[C@@H](C(=O)N[C@H](CCc2ccccc2)C(=O)Nc2ccc3ncccc3c2)C1

Tested on: not listed separately
Assay: Partition coefficient (logD)
Format: physicochemical
Details: octanol/water

Row | SMILES | logD
57 | NCC(=O)N1C[C@@H](N)C[C@@H]1C(=O)N[C@H](CCc1ccccc1)C(=O)Nc1ccc2ncccc2c1 | 0.5
58 | NCC(=O)N1C[C@@H](N)C[C@@H]1C(=O)N[C@H](CCc1ccccc1)C(=O)Nc1cnc2ccccc2c1 | 0.9
59 | NCC(=O)N1C[C@@H](CN)C[C@@H]1C(=O)N[C@H](CCc1ccccc1)C(=O)Nc1ccc2ncccc2c1 | -0.5

Now from value to molecule:

Row | logD | SMILES
60 | 1.1 | N[C@@H]1CN[C@@H](C(=O)N[C@H](CCc2ccccc2)C(=O)Nc2cnc3ccccc3c2)C1
61 | 1.9 | Cc1cc2nc([C@@H](CCc3ccccc3)NC(=O)[C@H]3C[C@H](N)CN3C(=O)CN)[nH]c2cc1C
62 | 0.5 | NC[C@@H]1CN[C@@H](C(=O)N[C@H](CCc2ccccc2)C(=O)Nc2ccc3ncccc3c2)C1

Tested on: not listed separately
Assay: Steady state volume distribution (Vss) of compound after 2 hr iv infusion of 8.4 mg/kg in three rat
Format: ADME, organism-based
Design: dose 8.4 mg/kg, route intravenous
Details: in vivo, read-out: Vss

Row | Vd | SMILES
63 | 0.5 L/kg | NC[C@@H]1CN[C@@H](C(=O)N[C@H](CCc2ccccc2)C(=O)Nc2ccc3ncccc3c2)C1
